# High-throughput results as filed in PubChem.
# SKN-1 inh – suppressors of acrylamide-induced Pgst-4::GFP reporter in worms, primary screen, SKN-1 inhibitor project, whole organism, uHTS, GFP/RFP fluorescence ratio, strain VP596. 360,000 tested, 0.49% active. C. elegans VP596 Pgst-4::GFP/RFP ratio, 24 h. inhibition, % at 21.8 µM;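 active = interference check ratio from 0.5 to 1.5 plus GFP to RFP signal ratio inhibition reaching or exceeding a fixed threshold, cut at about 30% in these data, passing the limit was not always enough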
# MPTP inh – mitochondrial permeability transition pore inhibitors, primary screen, biochemical, isolated mouse mitochondria, absorbance | Ca2+ swelling absorbance, 30 min | inhibition, % at 10 µM | 360,000 tested, 1.4% active;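 active = inhibition of 50% or more, scaled per plate between neutral and stimulator controls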
# ADAM17 inh – ADAM17 inhibitors, primary screen, biochemical, QFRET; Disintegrin and metalloproteinase domain-containing protein 17 (Homo sapiens), P78536; recombinant ADAM17, EDANS/DABCYL FRET peptide cleavage; inhibition, % at 6.95 µM; 370,000 tested, 0.83% active; AID 720648, 2013;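 active = inhibition above the mean of compounds lying between control limits plus 3 SD, set per campaign, cut at about 8.5% in these data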
# ADAM10 inh – human ADAM10 inhibitors, primary screen, biochemical, QFRET, HTS; Disintegrin and metalloproteinase domain-containing protein 10 (Homo sapiens), O14672; recombinant ADAM10, EDANS/DABCYL FRET peptide cleavage, 3 h; inhibition, % at 7 µM; 370,000 tested, 0.62% active; AID 720582, 2013;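 active = inhibition above a per-campaign cutoff equal to the mean of compounds falling between control-based bounds plus 3 SD, cut at about 20% in these data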
# Target sequence (O14672 214-748 limits assumed): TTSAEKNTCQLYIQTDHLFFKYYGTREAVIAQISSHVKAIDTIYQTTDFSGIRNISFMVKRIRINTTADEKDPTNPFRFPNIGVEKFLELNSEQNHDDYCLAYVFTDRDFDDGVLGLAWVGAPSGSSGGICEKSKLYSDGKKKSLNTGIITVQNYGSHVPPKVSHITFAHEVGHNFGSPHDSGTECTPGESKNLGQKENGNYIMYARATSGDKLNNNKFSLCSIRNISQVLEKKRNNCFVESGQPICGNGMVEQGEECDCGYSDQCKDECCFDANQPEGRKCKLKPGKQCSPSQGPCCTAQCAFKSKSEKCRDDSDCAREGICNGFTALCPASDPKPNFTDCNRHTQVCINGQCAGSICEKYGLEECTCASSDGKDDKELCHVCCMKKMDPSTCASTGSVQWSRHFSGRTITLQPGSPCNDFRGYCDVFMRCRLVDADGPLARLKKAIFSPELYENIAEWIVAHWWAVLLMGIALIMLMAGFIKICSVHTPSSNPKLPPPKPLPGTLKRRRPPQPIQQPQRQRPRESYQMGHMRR
# GRIN3A LBD mod – binders of NR3A ligand-binding domain, primary screen, biophysical, differential scanning fluorimetry, uHTS; Glutamate receptor ionotropic, NMDA 3A (GRIN3A) ligand-binding domain; NR3A LBD differential scanning fluorimetry, Tm shift; 0% = protein alone, 100% = glycine-bound protein; Tm shift relative to glycine control, % at 25 µM; 340,000 tested, 2.5% active; AID 1259313, 2017;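 active = melting temperature shift of at least 10% of the positive control shift, at one fixed dose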
# MT1-MMP act inh – blockers of MT1-MMP proenzyme processing, primary screen, HT1080 RFP-PRO-GFP cells, GFP/RFP fluorescence. Matrix metalloproteinase-14 (Homo sapiens), P50281. GFP/RFP ratio fluorescence, overnight; percent of plate control window, DMSO zero. GFP/RFP ratio change, % at 20 µM. 360,000 tested, 0.061% active. AID 651647, 2012;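 active = GFP/RFP ratio change of at least 30% with cell ATP level not reduced by more than half and red fluorescence within 50% of control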
#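 Assay system – RFP-PRO-GFP reporter HT1080 cells · Compound dosing – single dose of 20 µM compound, 1% DMSO final · Incubation – overnight compound exposure at 37 °C · Measure – GFP/RFP fluorescence ratio · Benchmarks – DMSO wells and RFP-L50D-GFP cells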
# ADAM10 confirm – human ADAM10 inhibitors, confirmation, biochemical, QFRET, triplicate. ADAM10 QFRET peptide cleavage, EDANS fluorescence. AID 743208, 2013. inhibition, % at 6.95 µM. 2,100 tested, 1% active. shares compounds with ADAM10 inh;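 active = inhibition above about 20% chosen separately for each screening run, limit read from the data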
# ADAM17 counter – ADAM17 inhibitors, counter-screen for ADAM10 exosite inhibitor project, biochemical, QFRET, high throughput. 2,100 tested, 0.5% active. ADAM17 QFRET peptide cleavage, EDANS fluorescence. inhibition, % at 6.95 µM. shares compounds with ADAM10 inh;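 active = mean triplicate inhibition above the solvent-only control wells' mean plus 3 SD, cut at about 12% in these data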
# A number is an active result; n = inactive; x = not tested or not shown. Sampled rows, rich in hits. Any-hit rate of the full collection: about 4.7%.
SMILES,SKN-1 inh,MPTP inh,ADAM17 inh,ADAM10 inh,GRIN3A LBD mod,MT1-MMP act inh,ADAM10 confirm,ADAM17 counter
O=C(NNC(=O)c1cccc2ccccc12)c1cccc(Br)c1,n,n,n,n,n,n,x,x
COc1ccc(C2C(C(=O)Nc3cccnc3)=C(C)Nc3nc(-c4cccs4)nn32)cc1OC (configuration not stated),n,n,n,77,n,n,n,n
COc1ccc(S(=O)(=O)N(CC(=O)Nc2ccc(S(=O)(=O)N3CCOCC3)cc2)c2ccccc2)cc1,n,n,n,24,n,n,n,n
O=C(O)C(Nc1nc(C(F)(F)F)nc2ccccc12)c1ccccc1 (configuration not stated),n,n,n,19.8,n,n,n,n
O=C(COC(=O)c1c2c(nc3ccccc13)CCCC2)Nc1ccc2c(c1)OCO2,n,n,n,24,n,n,n,n
Cc1oc(/C=N/NS(=O)(=O)c2ccccc2)cc1Br,n,n,n,n,n,n,x,x
CCn1c(C)c(C)c2cc(C(=O)NCCN3CCOCC3)ccc21,n,n,n,n,n,n,x,x
Cc1c(C(=O)N(C)Cc2ccc(OC(F)F)cc2)oc2ccccc12,n,n,n,19.8,n,n,n,n
COc1ccc(C(=O)N/N=C/c2ccc(OC)c(COc3ccccc3)c2)cc1,n,n,n,70.8,n,n,n,n
Cc1cc(C)cc(NC(=O)Nc2cccc(S(N)(=O)=O)c2)c1,n,n,n,n,n,n,x,x
COc1ccc(CNC(=O)O[C@@H]2C[C@H]3C(=O)N(c4ccccc4)C(=O)[C@H]3[C@@]3(CN(S(=O)(=O)c4ccc(C)cc4)C[C@H]3C)[C@@H]2O)cc1OC,n,n,n,19.8,x,n,n,n
Cc1ccc(C)c(CSC2=NCCN2C(=O)c2cccs2)c1,n,n,n,n,n,n,x,x
Cc1ccc(Nc2c([N+](=O)[O-])cc(C(=O)N3CC(=O)Nc4ccccc43)cc2[N+](=O)[O-])c(C)c1,n,n,n,20.4,n,n,n,n
COc1cc(/C=C2\C(=N)N3N=C(C)SC3=NC2=O)cc(OC)c1OCCOc1ccccc1C,n,n,n,n,n,n,x,x
Cc1cccc(NC(=O)CSc2nc3c([nH]c4ccccc43)c(=O)n2C)c1,n,n,n,n,n,n,x,x
COc1cc(C(Nc2ccccn2)c2ccc3ccc(C)nc3c2O)cc(OC)c1O (configuration not stated),n,n,x,x,n,n,x,x
CC(C)(C)NC(=O)NC(=O)COc1ccc(Br)cc1Br,n,n,n,20,n,n,n,n
Cc1ccc(NC(=S)Nc2ccc(F)cc2)c(C)c1,n,n,n,20.8,n,n,n,n
CC(CS(=O)(=O)c1ccc2c(c1)NC(=O)CS2)C(=O)N1CCN(c2cccc(Cl)c2)CC1 (configuration not stated),n,n,n,n,n,n,x,x
O=S(=O)(Nc1ccc(N=Nc2ccccc2)cc1)c1ccccc1,n,n,n,20.3,n,n,n,n
CC1=CC(C)C(CN(CCC[N+](C)(C)C)C(=O)Nc2ccccc2)C(C)C1 (configuration not stated),n,n,n,n,n,n,x,x
COc1cc2c(cc1OC)CN(CC(=O)NC(=O)NCc1ccco1)CC2,n,n,n,n,n,n,x,x
COC(=O)Nc1ccc(S(=O)(=O)N2CCC(C(=O)N3CCC(C)CC3)CC2)cc1,n,n,n,n,n,n,x,x
CCO[C@H]1OC(C(=O)Nc2ccccc2)=C[C@@H](c2ccc(Br)cc2)[C@@H]1CCCO,n,n,n,24,n,n,n,n
O=[N+]([O-])c1ccc(/C=N/NC(=S)Nc2ccccc2)o1,n,n,n,n,n,n,x,x
SMILES,SKN-1 inh,MPTP inh,ADAM17 inh,ADAM10 inh,GRIN3A LBD mod,MT1-MMP act inh,ADAM10 confirm,ADAM17 counter
CCOc1ncccc1C(=O)OCc1ccc([N+](=O)[O-])cc1,n,n,n,n,n,n,x,x
O=C(NCc1ccc(F)cc1)c1ccc(S(=O)(=O)Nc2cccc(C(F)(F)F)c2)cc1,n,n,n,27,29,n,n,n
Cc1ccc(OCc2nnc(N)s2)cc1,n,n,n,n,n,n,x,x
COc1ccc(-c2nc(-c3ccc(Br)o3)no2)cc1,n,n,n,n,n,n,x,x
CN(c1ccc(OCC(=O)OCC(=O)Nc2ccc(F)cc2)cc1)S(=O)(=O)c1ccc(Cl)cc1,n,n,n,20.3,n,n,n,n
Cc1ccc(OCCn2cccn2)c(C)c1,n,n,n,n,n,n,x,x
COc1cccc(N=NC2C(=O)N(C(N)=S)N=C2C)c1 (configuration not stated),n,n,n,21,n,n,n,n
Cc1c(C#N)c(NC(=O)c2cccc(Cl)c2)n(Cc2ccccc2)c1C,n,n,n,n,n,n,x,x
O=C1OCCN1C(=O)[C@H]1[C@H](c2ccc([N+](=O)[O-])cc2)C(c2cccc(Cl)c2)=NN1c1ccccc1,n,n,17,42,13,n,n,n
Cc1cccc(N=Nc2c(C)nn(-c3ccccc3)c2N)c1C,n,n,n,23,n,n,n,n
C=CCC[C@H](Cc1ccc(F)cc1)C(=O)OC[C@H](Cc1c[nH]c2ccccc12)NC(=O)[C@H](CC=C)CC(=O)N[C@H](CO)Cc1ccccc1,n,n,n,20.9,n,n,n,n
COc1ccc(NC(=O)CNc2cccc(S(=O)(=O)N3CCCCCC3)c2)c([N+](=O)[O-])c1,n,n,n,n,n,n,x,x
COc1ccccc1C(=O)NCCC(=O)Nc1ccc(S(=O)(=O)N2CC(C)CC(C)C2)cc1 (configuration not stated),n,n,9.6,29,n,n,n,n
Cc1cc(NC(=O)C(C)SCC(=O)Nc2nnc(CC(C)C)s2)no1 (configuration not stated),n,n,n,82.2,n,n,n,n
